The values that follow come from ChEMBL document CHEMBL4627345, “Anti-inflammatory effect and inhibition of nitric oxide production by targeting COXs and iNOS enzymes with the 1,2-diphenylbenzimidazole pharmacophore” (Bioorg Med Chem, 2020).

The nature of series [1]: Cytotoxicity against mouse RAW264.7 cells assessed as cell viability at 500 uM measured after 24 hrs by MTT assay relative to control. The conditions noted are these: read-out: Activity. It counts as cell-based. The procedure, abridged:
(§1)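 RAW 264.7 murine macrophages grown in RPMI-1640 with 10% heat-inactivated FBS at 37 °C, 5% CO2. Cells seeded at 4 x10^4 per well and exposed 24 h to 0–500 µM compound (DMSO 0.2% final). Medium replaced with 0.5 mg/mL MTT for 4 h, formazan dissolved in isopropanol, absorbance read at 570 nm. Triplicates in three independent experiments.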

Series [2] has as its target T1, Prostaglandin G/H synthase 2 (Homo sapiens, UniProt P35354).
T1 sequence (P35354 whole entry): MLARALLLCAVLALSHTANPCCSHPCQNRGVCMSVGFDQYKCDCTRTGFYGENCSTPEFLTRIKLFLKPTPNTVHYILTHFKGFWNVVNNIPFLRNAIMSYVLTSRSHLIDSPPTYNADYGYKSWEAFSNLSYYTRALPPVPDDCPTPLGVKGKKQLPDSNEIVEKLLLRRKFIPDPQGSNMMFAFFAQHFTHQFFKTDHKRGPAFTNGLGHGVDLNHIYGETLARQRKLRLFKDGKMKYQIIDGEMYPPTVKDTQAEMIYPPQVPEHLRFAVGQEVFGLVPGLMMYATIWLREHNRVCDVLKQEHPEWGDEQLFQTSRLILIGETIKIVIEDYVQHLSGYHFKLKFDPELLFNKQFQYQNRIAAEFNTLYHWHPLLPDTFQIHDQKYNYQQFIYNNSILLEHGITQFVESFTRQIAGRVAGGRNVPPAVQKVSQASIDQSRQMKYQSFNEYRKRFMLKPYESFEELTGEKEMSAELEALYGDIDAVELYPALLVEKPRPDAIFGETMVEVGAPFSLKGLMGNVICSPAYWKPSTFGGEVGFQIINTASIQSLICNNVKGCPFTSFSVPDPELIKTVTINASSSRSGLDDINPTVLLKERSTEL
Nature of the series: Inhibition of human recombinant COX-2 using arachidonic acid as substrate preincubated for 15 mins followed by substrate addition and measured after 5 mins by […]-based fluorescence assay. Summed up: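 Human recombinant COX-2 preincubated 15 min in buffer with compound (100 µM) or DuP-697 as reference. ADHP and arachidonic acid then added, and resorufin fluorescence read after 5 min (ex 530–540 / em 585–595 nm).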

Series [3] addresses T2, Prostaglandin G/H synthase 1 (Bos taurus) (UniProt O62664).
T2 sequence (whole entry): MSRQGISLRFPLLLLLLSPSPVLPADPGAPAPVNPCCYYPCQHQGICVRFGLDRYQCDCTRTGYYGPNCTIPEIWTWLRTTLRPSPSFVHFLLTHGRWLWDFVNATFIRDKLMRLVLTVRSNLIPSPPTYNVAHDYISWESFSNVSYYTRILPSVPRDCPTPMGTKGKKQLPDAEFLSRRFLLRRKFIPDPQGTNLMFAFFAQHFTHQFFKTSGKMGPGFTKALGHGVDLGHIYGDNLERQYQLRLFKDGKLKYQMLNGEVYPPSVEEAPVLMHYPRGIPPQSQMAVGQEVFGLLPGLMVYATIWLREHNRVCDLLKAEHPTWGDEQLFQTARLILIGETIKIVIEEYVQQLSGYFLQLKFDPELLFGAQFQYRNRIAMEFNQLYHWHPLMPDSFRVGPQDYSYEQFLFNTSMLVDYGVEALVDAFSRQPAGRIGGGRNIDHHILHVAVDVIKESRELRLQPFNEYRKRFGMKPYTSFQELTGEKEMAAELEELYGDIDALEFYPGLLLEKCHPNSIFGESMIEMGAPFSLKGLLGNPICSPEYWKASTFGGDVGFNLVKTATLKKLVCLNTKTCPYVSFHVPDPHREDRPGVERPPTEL
Put plainly: Inhibition of bovine COX1 at 100 uM using arachidonic acid as substrate preincubated for 5 mins followed by substrate addition and measured after 5 mins by […]-based fluorescence assay relative to control. The procedure, abridged: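 Bovine COX-1 preincubated 5 min in buffer with compound (100 µM) or SC-560 as reference. ADHP and arachidonic acid then added, and resorufin fluorescence read after 5 min (ex 530–540 / em 585–595 nm). Resorufin arises from ADHP reacting with the COX-derived PGG2.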

Series [4] addresses T3, Nitric oxide synthase, inducible (Mus musculus) (UniProt P29477).
T3 sequence (whole entry): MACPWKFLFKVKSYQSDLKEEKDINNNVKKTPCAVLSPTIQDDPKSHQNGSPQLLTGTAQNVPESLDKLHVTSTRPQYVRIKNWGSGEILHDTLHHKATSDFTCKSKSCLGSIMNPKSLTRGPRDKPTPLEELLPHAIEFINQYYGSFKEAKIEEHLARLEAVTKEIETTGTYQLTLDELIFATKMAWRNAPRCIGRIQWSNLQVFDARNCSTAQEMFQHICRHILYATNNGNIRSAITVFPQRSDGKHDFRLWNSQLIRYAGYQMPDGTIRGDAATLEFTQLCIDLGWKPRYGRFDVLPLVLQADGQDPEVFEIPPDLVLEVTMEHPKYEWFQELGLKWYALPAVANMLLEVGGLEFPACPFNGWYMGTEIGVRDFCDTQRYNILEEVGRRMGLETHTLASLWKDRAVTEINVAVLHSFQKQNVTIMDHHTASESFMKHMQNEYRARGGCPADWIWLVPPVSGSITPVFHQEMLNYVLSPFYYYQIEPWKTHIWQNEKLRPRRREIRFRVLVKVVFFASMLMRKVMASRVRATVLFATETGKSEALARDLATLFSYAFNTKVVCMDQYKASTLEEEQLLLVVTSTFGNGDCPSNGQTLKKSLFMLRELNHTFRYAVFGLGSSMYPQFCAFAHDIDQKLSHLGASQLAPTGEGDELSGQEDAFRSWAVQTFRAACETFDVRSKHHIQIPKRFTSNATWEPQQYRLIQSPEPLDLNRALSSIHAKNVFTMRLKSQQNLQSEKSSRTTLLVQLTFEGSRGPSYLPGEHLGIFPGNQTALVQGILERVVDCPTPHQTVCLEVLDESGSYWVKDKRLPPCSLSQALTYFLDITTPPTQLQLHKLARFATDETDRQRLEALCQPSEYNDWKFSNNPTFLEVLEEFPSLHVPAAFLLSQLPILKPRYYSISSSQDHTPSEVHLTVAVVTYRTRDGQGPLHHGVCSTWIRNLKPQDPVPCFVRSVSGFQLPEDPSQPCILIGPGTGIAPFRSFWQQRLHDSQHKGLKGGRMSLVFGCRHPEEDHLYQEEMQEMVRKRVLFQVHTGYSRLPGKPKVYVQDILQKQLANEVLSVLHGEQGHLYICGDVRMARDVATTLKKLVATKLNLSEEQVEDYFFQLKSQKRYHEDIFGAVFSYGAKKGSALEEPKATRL
Nature of the series: Inhibition of iNOS in mouse macrophages assessed as reduction in LPS-induced nitric oxide production at 50 uM incubated for overnight by griess assay relative to control. Summed up:
(§2)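 Murine macrophages seeded at 4 x10^4 per well with compound at 50 or 100 µM, with or without LPS (100 ng/mL), overnight under standard conditions. Supernatant mixed 1:1 with Griess reagent and read at 570 nm. Nitrite quantified from a NaNO2 standard curve. Triplicates in three independent experiments.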

Series [5] addresses T3, Nitric oxide synthase, inducible (Mus musculus). Put plainly: Inhibition of iNOS in mouse macrophages assessed as reduction in LPS-induced nitric oxide production at 100 uM incubated for overnight by griess assay relative to control. The procedure, abridged:
as §2

A short description of series [6]: Selectivity index, ratio of inhibition of human recombinant COX-2 at 100 uM to inhibition of bovine COX-1 at 100 uM. The procedure, abridged: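 SI is COX-2/COX-1 activity ratio. Percent inhibition at 100 µM: human recombinant COX-2 (15 min preincubation) and bovine COX-1 (5 min preincubation). Fluorometric ADHP/arachidonic acid read-out after 5 min.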
Series [7] in a line: Cytotoxicity against mouse RAW264.7 cells assessed as cell viability at 100 uM measured after 24 hrs by MTT assay relative to control. It counts as cell-based. The conditions noted are these: read-out: Activity. The procedure, abridged:
as §1

The next series has as its system Rattus norvegicus. Put plainly: Antiinflammatory activity in Wistar rat assessed as inhibition of carrageenan-induced paw edema formation at 100 mg/kg, po administered 1 hr before carrageenan stimulation and measured after up to 6 hrs relative to control. It is filed as functional. The procedure, abridged: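 Male Wistar rats (250–300 g), N = 5 per group, dosed orally 1 h before 0.1 mL of 1% carrageenan in physiological saline was injected into the right paw. Paw volume was read by plethysmometer at 0, 1, 2, 3, 4, 5 and 6 h. Edema was taken as the right-minus-left paw volume difference. % inhibition = (untreated − treated)/untreated × 100 at each time point.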

Structures are written as SMILES. Calls of active or inactive are those of the source. The calls are words filed in the database; no cut-off is given here.

For `Nc1ccc(-c2nc3ccccc3n2-c2ccc(N)cc2)cc1`, the viability at 24 h, 500 µM in series [1] was no less than 80%. Further, the 50% inhibitory concentration (IC50) in series [2] was determined as 173 µM. Also, the figures for the inhibition in series [3], in series [4] and in series [5] were 29.7%, 42.5% and 44.1%, respectively. Besides, in series [6], the Selectivity Index is 1.55. The viability at 24 h, 100 µM in series [7] was greater than 90%. Besides, the inhibition entry in the series with Rattus norvegicus was “Active”.
As to `Nc1ccc(-n2c(-c3ccc(Cl)cc3)nc3ccccc32)cc1`, the viability at 24 h, 500 µM in series [1] is no less than 80%. Also, the concentration for half-maximal inhibition (IC50) in series [2] is 193 µM. The inhibition in series [3] was 39%; in series [4] it was 24.9%; in series [5], 52.2%. Further, in series [6], the Selectivity Index stood at 1.15. The viability at 24 h, 100 µM in series [7] was greater than 90%. Moreover, the inhibition result in the series with Rattus norvegicus is “Active”.
